Laboratory results published in ChEMBL document CHEMBL4680142, “Thiazolidine-2,4-dione-based irreversible allosteric IKK-β kinase inhibitors: Optimization into in vivo active anti-inflammatory agents” (Eur J Med Chem, 2020).

Test system: Mus musculus
Assay: Antiinflammatory activity against LPS-induced sepsis C57BL/6 mouse model assessed as organism survival rate at 5 to 50 mg/kg, po administered 1 hr before LPS stimulation and measured after 36 hrs relative to control
Type: functional
Conditions: dose 5-50 mg/kg, time 37 hrs
Procedure, shortened: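 Male C57BL/6 mice (6 or 10 weeks), water only for 24 h beforehand. Compound given orally at 5 or 50 mg/kg 1 h before intraperitoneal injection of LPS (Salmonella enterica serotype enteritidis, 25 mg/kg in PBS); controls received PBS. Survival monitored for 36 h.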

CN1CCN(CCCOc2ccc(N3C(=O)S/C(=C\c4ccc(Oc5ccc(C#N)cc5)cc4)C3=O)cc2)CC1
Survival: 80%
